Experiment [1] concerns the target T1, Short transient receptor potential channel 7 (Homo sapiens) (UniProt Q9HCX4).
T1 sequence (whole entry): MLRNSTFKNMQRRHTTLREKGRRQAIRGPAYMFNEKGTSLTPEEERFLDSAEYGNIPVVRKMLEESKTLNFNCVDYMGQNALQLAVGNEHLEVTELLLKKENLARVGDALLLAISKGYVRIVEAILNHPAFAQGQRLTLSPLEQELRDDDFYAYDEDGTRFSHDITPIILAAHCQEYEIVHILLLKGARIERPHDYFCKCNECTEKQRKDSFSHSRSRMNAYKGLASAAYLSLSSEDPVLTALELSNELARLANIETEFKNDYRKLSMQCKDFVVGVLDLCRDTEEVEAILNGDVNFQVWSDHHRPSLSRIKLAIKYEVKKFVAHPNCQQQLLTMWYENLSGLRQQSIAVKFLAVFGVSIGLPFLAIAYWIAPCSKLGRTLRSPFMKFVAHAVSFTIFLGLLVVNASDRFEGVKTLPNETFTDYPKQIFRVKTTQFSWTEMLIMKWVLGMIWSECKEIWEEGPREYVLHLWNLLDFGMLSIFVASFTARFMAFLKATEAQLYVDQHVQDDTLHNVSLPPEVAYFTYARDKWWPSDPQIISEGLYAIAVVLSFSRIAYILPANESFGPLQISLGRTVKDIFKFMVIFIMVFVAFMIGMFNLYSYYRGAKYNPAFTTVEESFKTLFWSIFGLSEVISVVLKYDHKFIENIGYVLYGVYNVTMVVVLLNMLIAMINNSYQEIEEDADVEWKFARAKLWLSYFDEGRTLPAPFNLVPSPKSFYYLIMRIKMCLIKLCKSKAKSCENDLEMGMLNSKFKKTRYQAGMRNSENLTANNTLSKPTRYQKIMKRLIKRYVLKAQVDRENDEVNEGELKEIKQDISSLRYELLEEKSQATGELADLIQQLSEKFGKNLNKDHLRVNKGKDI
Kind of experiment: Antagonist activity at human TRPC7 receptor expressed in HEK293 cells assessed as channel desensitization up to 30 uM in presence of 0.1 mM Ca2+ by whole cell patch-clamp method. Type of experiment: cell-based. An outline of the steps:
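Whole-cell clamp of TRPC6/M5 or TRPC7 HEK293 cells with 0.1 mM Ca2+ bath and 400 nM free Ca2+ pipette. Ramps +100 to −100 mV every 1 s. Increasing concentrations given consecutively by perfusion (TRPC6 highest 20–100 μM; TRPC7 up to 30 μM). Currents at positive and negative potentials followed for desensitization.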

Experiment [2] deals with T2, Transient receptor potential cation channel subfamily M member 5 (Homo sapiens) (UniProt Q9NZQ8).
T2 sequence (whole entry): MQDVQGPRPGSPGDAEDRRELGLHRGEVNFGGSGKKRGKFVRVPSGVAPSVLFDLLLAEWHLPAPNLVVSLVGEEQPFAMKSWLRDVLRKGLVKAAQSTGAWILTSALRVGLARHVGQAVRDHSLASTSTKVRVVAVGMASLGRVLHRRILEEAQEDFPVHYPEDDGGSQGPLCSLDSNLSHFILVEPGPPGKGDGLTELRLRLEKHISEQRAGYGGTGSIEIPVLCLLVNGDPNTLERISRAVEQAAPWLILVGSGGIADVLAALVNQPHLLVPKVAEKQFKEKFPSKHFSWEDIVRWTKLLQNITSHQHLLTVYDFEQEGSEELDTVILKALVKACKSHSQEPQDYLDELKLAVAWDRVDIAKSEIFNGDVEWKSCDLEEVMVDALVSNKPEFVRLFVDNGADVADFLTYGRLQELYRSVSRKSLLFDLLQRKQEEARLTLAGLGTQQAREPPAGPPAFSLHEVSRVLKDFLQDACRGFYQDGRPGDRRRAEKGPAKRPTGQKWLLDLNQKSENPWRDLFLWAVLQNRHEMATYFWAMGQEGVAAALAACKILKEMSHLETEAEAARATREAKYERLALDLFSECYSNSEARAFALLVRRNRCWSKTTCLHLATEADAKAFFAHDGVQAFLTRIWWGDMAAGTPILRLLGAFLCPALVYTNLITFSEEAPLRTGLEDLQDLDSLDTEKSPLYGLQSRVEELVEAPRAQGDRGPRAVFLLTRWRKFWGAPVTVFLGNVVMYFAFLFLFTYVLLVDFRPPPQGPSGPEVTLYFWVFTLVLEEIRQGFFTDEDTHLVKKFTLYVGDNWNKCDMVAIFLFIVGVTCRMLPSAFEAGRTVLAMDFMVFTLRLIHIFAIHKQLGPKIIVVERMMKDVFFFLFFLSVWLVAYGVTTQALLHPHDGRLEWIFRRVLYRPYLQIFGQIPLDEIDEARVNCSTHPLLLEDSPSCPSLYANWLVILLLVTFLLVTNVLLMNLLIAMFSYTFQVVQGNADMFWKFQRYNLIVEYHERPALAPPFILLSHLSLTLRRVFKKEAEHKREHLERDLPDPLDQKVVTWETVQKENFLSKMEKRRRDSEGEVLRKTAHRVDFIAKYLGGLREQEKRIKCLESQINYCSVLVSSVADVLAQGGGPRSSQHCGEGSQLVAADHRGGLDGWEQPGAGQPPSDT
Kind of experiment: Inhibition of human TRPM5 expressed in HEK293 cells assessed as decrease in carbachol-evoked membrane depolarization at 22 uM preincubated for 2 mins followed by carbachol addition measured for 2.5 mins by FLIPR membrane potential dye-based fluorescence assay relative to control. It counts as cell-based. An outline of the steps:
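Same TRP panel as for the stimulation tests, with FMP dye for TRPC4 and M5 and Fluo8-AM for TRPA1, V1 and M8. Compound applied for 2 min before the channel agonist (TRPC4: 1 μM DAMGO). Inhibition of the agonist response measured on a FlexStation at 32 °C.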

Usually inhibition stands for the percentage by which the read-out fell short of the control.

The source made the active and inactive calls. The calls are words filed in the database; no cut-off is given here.

Take `CCOC(=O)N1CCC(c2cc(O)n3nc(C)c(-c4ccc(F)cc4)c3n2)CC1`: the inhibition result in experiment [1] is “Active”.
For `CCOC(=O)N1CCC(c2cc(O)n3nc(C)c(-c4ccc(C(F)(F)F)cc4)c3n2)CC1`, the inhibition in experiment [2] was less than 20%.
